The record followed here is ChEMBL document CHEMBL4219143, “Synthesis, structure-activity relationships and preliminary mechanism study of N-benzylideneaniline derivatives as potential TLR2 inhibitors” (Bioorg Med Chem, 2018).

What all share (type): cell-based
Assay [1] has as its target Toll-like receptor 2 (Homo sapiens) (UniProt O60603). Description: Antagonist activity at human TLR2 expressed in HEK-blue cells assessed as inhibition of Pam3CSK4-induced NF-kappaB activation-mediated SEAP production at 25 uM after 24 hrs by Quanti-blue-based assay. Summed up: (§1)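 HEK-Blue hTLR2 cells in DMEM with 10% serum and antibiotics, plated at 4 × 10⁴ cells per well for 24 h. Medium then replaced with compound plus agonist for 24 h at 37 °C. Agonists (final): Pam₃CSK₄ 10 ng/ml (TLR1/2), Pam₂CSK₄ 10 ng/ml (TLR2/6), Poly I:C 10 µg/ml (TLR3). Supernatant mixed 1:1 with Quanti-Blue; SEAP read at OD 620 nm after 15–30 min.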

The target is the same in assay [2]. Briefly: Antagonist activity at human TLR2 expressed in HEK-blue cells assessed as inhibition of Pam3CSK4-induced NF-kappaB activation-mediated SEAP production at 50 uM after 24 hrs by Quanti-blue-based assay. An outline of the steps: as §1
Assay [3] has as its target TLR2/TLR6 (Homo sapiens) (UniProt O60603+Q9Y2C9). Description: Antagonist activity at human TLR2/6 expressed in HEK-blue cells assessed as inhibition of Pam2CSK4-induced IL-8 mRNA expression at 100 uM preincubated for 1 hr followed by Pam2CSK4 induction measured after 1 hr by qRT-PCR method relative to control. (In general: Real-time PCR tracks product formation cycle by cycle.)

The target in assay [4] is Toll-like receptor 1/2 (Homo sapiens) (UniProt O60603+Q15399). Briefly: Antagonist activity at human TLR1/2 expressed in HEK-blue cells assessed as inhibition of Pam3CSK4-induced IL-8 mRNA expression at 100 uM preincubated for 1 hr followed by Pam3CSK4 induction measured after 1 hr by qRT-PCR method relative to control.

Toll-like receptor 2 (Homo sapiens), sequence (O60603 whole entry): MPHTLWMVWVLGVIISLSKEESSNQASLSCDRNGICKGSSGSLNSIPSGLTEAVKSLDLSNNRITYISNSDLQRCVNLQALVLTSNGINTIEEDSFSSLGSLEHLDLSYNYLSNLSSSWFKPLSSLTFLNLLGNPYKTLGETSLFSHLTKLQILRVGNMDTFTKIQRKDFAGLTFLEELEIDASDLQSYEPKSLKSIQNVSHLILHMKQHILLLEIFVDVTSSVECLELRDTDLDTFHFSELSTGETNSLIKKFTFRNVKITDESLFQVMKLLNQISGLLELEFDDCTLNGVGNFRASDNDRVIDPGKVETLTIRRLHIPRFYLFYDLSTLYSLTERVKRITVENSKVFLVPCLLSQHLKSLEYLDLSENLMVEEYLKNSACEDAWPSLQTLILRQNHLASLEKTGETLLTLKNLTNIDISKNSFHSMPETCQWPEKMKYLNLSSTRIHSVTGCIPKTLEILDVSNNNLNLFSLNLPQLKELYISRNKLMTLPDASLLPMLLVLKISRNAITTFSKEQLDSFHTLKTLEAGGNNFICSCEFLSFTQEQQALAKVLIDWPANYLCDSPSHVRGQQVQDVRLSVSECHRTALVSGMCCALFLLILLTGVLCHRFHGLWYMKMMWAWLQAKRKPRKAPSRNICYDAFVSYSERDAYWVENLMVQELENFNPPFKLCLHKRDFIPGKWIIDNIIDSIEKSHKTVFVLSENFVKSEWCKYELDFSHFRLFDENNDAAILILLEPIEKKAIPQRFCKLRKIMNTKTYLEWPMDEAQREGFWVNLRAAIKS

For the compound `COc1cccc(/C=N/c2ccc(O)cc2)c1`, the inhibition (in general, the change of the read-out against control, counted positive when it falls) in assay [1] stood at 0.74%; in assay [2], 56.4%.

As for `COc1cccc(/C=N/c2cccc(C(=O)O)c2C)c1`, the inhibition in assay [1] was determined as 0.99%; in assay [2], 1.61%.

`COc1ccc(/N=C/c2cccc3ccccc23)cc1`: the figures for the inhibition in assay [1] and in assay [2] were 5.21% and 1.97%, respectively.

Regarding `CCOc1cccc(/C=N/c2cccc(C(=O)O)c2C)c1O`, the inhibition came out at 5.43% in assay [1] and 38% in assay [2].

In the case of `CCOc1cccc(/C=N/c2ccc(O)cc2)c1O`, the inhibition stood at 5.77% in assay [1] and 75.7% in assay [2].

As to `COc1cccc(/C=N/c2ccc(O)cc2)c1O`, the inhibition stood at 14.9% in assay [1] and 91.1% in assay [2].

For `Cc1cccc(/N=C/c2c(O)ccc3ccccc23)c1C(=O)O`, the inhibition in assay [1] and in assay [2] was 0% in each case.

`O=C(O)c1cccc(/N=C/c2c(O)ccc3ccccc23)c1`: the inhibition in assay [1] and in assay [2] was 0% throughout.

As for `COc1ccc(/N=C/c2cccc(OC)c2OC)cc1`, the inhibition in assay [1] and in assay [2] was 0% in each case.

With `Cc1c(/N=C/c2ccc(C(F)(F)F)cc2)cccc1C(=O)O`, the inhibition in assay [1] and in assay [2] was 0% throughout.

In the case of `COc1cccc(/C=N/c2cccc(C(=O)O)c2C)c1O`, the inhibition is greater than 50% in assay [3], 14.9% in assay [1], greater than 50% in assay [4] and 51.8% in assay [2].

As to `O=C(O)c1ccc(C(F)(F)F)cc1/N=C/c1c(O)ccc2ccccc12`, the inhibition in assay [1] turned out to be 2.53%; in assay [2], 0%.

As for `C(=N/c1ccc(-c2ccccc2)cc1)/c1c[nH]c2ccccc12`, the inhibition in assay [1] turned out to be 2.35%; in assay [2], 3.8%.

For the compound `Oc1ccc(/N=C/c2cccc3ccccc23)cc1`, the values for the inhibition in assay [1] and in assay [2] were 44% and 98.8%, respectively.

With `O=C(c1ccc(Cl)cc1)c1ccccc1/N=C/c1c(O)ccc2ccccc12`, the inhibition in assay [1] was 3.09%; in assay [2], 22.9%.

Consider `CCOc1cccc(/C=N/c2cccc(C)c2C(=O)O)c1O`, for which the inhibition came to 2.39% in assay [1] and 27.8% in assay [2].

Take `Cc1c(/N=C/C=C/c2ccccc2)cccc1C(=O)O`: the figures for the inhibition in assay [1] and in assay [2] were 1.74% and 14.4%, respectively.

As for `CCOc1cccc(/C=N/c2ccc(OC)cc2)c1O`, the inhibition in assay [1] stood at 8.33%; in assay [2], 35.2%.

As for `COc1cccc(/N=C/c2ccc(C(F)(F)F)cc2)c1`, the inhibition was found to be 7.27% in assay [1] and 0.28% in assay [2].

`CCOc1cccc(/C=N/c2cccc(C(=O)O)c2)c1O`: the inhibition was determined as 6.93% in assay [1] and 19.4% in assay [2].

In the case of `FC(F)(F)c1ccc(/C=N/c2ccc(-c3ccccc3)cc2)cc1`, the values for the inhibition in assay [1] and in assay [2] were 5.07% and 0.75%, respectively.

As for `Oc1ccc2ccccc2c1/C=N/c1ccc(-c2ccccc2)cc1`, the inhibition came to 5.35% in assay [1] and 1.41% in assay [2].

As to `Cc1c(/N=C\c2c[nH]c3ccccc23)cccc1C(=O)O`, the inhibition was found to be 2.39% in assay [1] and 2.58% in assay [2].

`COc1ccc(/N=C/c2ccc(O)c(OC)c2)cc1`: the inhibition in assay [1] and in assay [2] was 0% in each case.

On to `COc1ccc(/N=C\c2c[nH]c3ccccc23)cc1`, for which the inhibition in assay [1] turned out to be 2.11%; in assay [2], 0%.

Turning to `COc1ccc(/N=C/C=C/c2ccccc2)cc1`, the inhibition was 3.99% in assay [1] and 15.1% in assay [2].

Consider `O=C(c1ccccc1)c1ccccc1/N=C/c1c(O)ccc2ccccc12`, for which the results for the inhibition in assay [1] and in assay [2] were 2.72% and 0%, respectively.

Turning to `COc1cc(/C=N/c2ccc(O)cc2)ccc1O`, the inhibition worked out at 7.51% in assay [1] and 62.7% in assay [2].

As to `C(=C\c1ccccc1)/C=N/c1ccc(-c2ccccc2)cc1`, the figures for the inhibition in assay [1] and in assay [2] were 5.63% and 3.1%, respectively.

Take `O=C(O)c1cccc(/N=C/c2cccc(O)c2O)c1`: the figures for the inhibition in assay [1] and in assay [2] were 5% and 9.05%, respectively.

Turning to `Cc1c(/N=C/c2c(O)ccc3ccccc23)cccc1C(=O)O`, the inhibition in assay [1] and in assay [2] was 0% throughout.

On to `COc1cc(/C=N/c2ccc(-c3ccccc3)cc2)ccc1O`, for which the inhibition in assay [1] stood at 2.39%; in assay [2] it was 0%.

Take `COc1ccc(/N=C/c2cccc(OC)c2O)cc1`: the inhibition in assay [1] amounted to 3.77%; in assay [2], 45.6%.

Consider `COc1cc(/C=N/c2cc(N)cc(C(=O)O)c2)ccc1O`, for which the inhibition in assay [1] and in assay [2] was 0% in each case.

With `COc1cccc(/C=N/c2cccc(C(=O)O)c2)c1O`, the inhibition amounted to 0% in assay [1] and 23.7% in assay [2].

As for `COc1cccc(/C=N/c2ccccc2C(=O)c2ccccc2)c1O`, the inhibition came to 1.86% in assay [1] and 30% in assay [2].

In the case of `O=C(O)c1ccc(C(F)(F)F)cc1/N=C\c1c[nH]c2ccccc12`, the inhibition in assay [1] stood at 0.33%; in assay [2], 5.77%.

With `Oc1ccc(/N=C/c2c(O)ccc3ccccc23)cc1`, the inhibition in assay [1] and in assay [2] was 0% in each case.

For the compound `Cc1cccc(/N=C/c2cccc(O)c2O)c1C(=O)O`, the inhibition in assay [1] is 15%; in assay [2] it was 21.2%.

As for `Oc1ccc(/N=C/C=C/c2ccccc2)cc1`, the inhibition in assay [1] was 27.5%; in assay [2], 95.8%.

In the case of `COc1ccc(/N=C/c2c(O)ccc3ccccc23)cc1`, the inhibition in assay [1] amounted to 3.66%; in assay [2], 0%.

Regarding `COc1ccc(/N=C/c2cccc(O)c2O)cc1`, the inhibition is 17% in assay [1] and 44.9% in assay [2].

`COc1cccc(/C=N/c2ccc(-c3ccccc3)cc2)c1O`: the inhibition in assay [1] worked out at 23.3%; in assay [2] it was 75.3%.

`CCOc1cccc(/C=N/c2ccccc2C(=O)c2ccccc2)c1O`: the inhibition in assay [1] worked out at 3.59%; in assay [2], 49%.

As to `C(=N\c1ccc(-c2ccccc2)cc1)/c1cccc2ccccc12`, the inhibition in assay [1] and in assay [2] was 0% in each case.

In the case of `COc1cccc(CNc2ccccc2C(=O)c2ccc(Cl)cc2)c1O`, the values for the inhibition in assay [1] and in assay [2] were 0% and 19.2%, respectively.

Regarding `CCOc1cccc(/C=N/c2ccccc2C(=O)c2ccc(Cl)cc2)c1O`, the inhibition is 35.5% in assay [1] and 70.7% in assay [2].

`CCOc1cccc(/C=N/c2ccc(-c3ccccc3)cc2)c1O`: the inhibition worked out at 24.2% in assay [1] and 64.1% in assay [2].

For `COc1cccc(/C=N/c2ccc(-c3ccccc3)cc2)c1`, the inhibition in assay [1] and in assay [2] was 0% in each case.
